Data from ChEMBL document CHEMBL1125826, “Synthesis and biological activity of 5-amino- and 5-hydroxyquinolones, and the overwhelming influence of the remote N1-substituent in determining the structure-activity relationship” (1991).
≈ marks a conversion by molar mass, not a printed value.

Tests used:
Type in all cases: functional
Klebsiella pneumoniae = test: Antibacterial activity was determined against gram negative organism, Klebsiella pneumoniae MGH-2; conditions: Klebsiella pneumoniae; read-out: MIC
Procedure, shortened: (§1)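 MIC (µg/mL) by standard microtitration against a panel of 10 Gram-positive and Gram-negative organisms; values averaged from multiple experiments.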

Escherichia coli [1] = test: The in vivo potency was determined in female charles river CD-1 mice infected with Escherichia coli after peroral administration; conditions: Escherichia coli, po; read-out: PD50
Procedure, shortened: (§2)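 Acute lethal systemic infection in female CD-1 mice, 16 mice per route; single dose given orally by gavage at the time of challenge; median protective dose (PD50, mg/kg) determined.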

Bacteria [2] = test: Antibacterial activity was determined against gram negative organism, Providencia rettgeri. M1771; conditions: Bacteria; read-out: MIC; procedure, shortened: as §1
[3] = target: DNA gyrase (Escherichia coli) (UniProt P0AES6+P0AES4); test: Minimum inhibitory concentration against Escherichia coli DNA-gyrase in supercoiling assay
Streptococcus pyogenes [4] = test: Antibacterial activity was determined against gram positive organism, Streptococcus pyogenes C203; conditions: Streptococcus pyogenes; read-out: MIC; procedure, shortened: as §1
Streptococcus pneumoniae = test: Antibacterial activity was determined against gram positive organism, Streptococcus pneumoniae SV-1; conditions: Streptococcus pneumoniae; read-out: MIC; procedure, shortened: as §1
Escherichia coli [5] = test: The in vivo potency was determined in female charles river CD-1 mice infected with Escherichia coli after sc administration; conditions: Escherichia coli, sc; read-out: PD50
Procedure, shortened: (§3)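 Acute lethal systemic infection in female CD-1 mice, 16 mice per route; single subcutaneous dose given at the time of challenge; median protective dose (PD50, mg/kg) determined.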

Staphylococcus aureus [6] = test: Antibacterial activity was determined against gram positive organism, Staphylococcus aureus H228; conditions: Staphylococcus aureus; read-out: MIC; procedure, shortened: as §1
Enterococcus faecalis = test: Antibacterial activity was determined against gram positive organism, Streptococcus faecalis MGH-2; conditions: Enterococcus faecalis; read-out: MIC; procedure, shortened: as §1
Staphylococcus aureus [7] = test: Antibacterial activity was determined against gram positive organism, Staphylococcus aureus UC76; procedure, shortened: as §1
Streptococcus pyogenes [8] = test: The in vivo potency was determined in female charles river CD-1 mice infected with Streptococcus pyogenes after peroral administration; conditions: Streptococcus pyogenes, po; read-out: PD50; procedure, shortened: as §2
Pseudomonas aeruginosa = test: Antibacterial activity was determined against gram negative organism, Pseudomonas aeruginosa UI-18; conditions: Pseudomonas aeruginosa; read-out: MIC; procedure, shortened: as §1
Enterobacter cloacae = test: Antibacterial activity was determined against gram negative organism, Enterobacter cloacae MA2646; conditions: Enterobacter cloacae; read-out: MIC
Streptococcus pyogenes [9] = test: The in vivo potency was determined in female charles river CD-1 mice infected with Streptococcus pyogenes after sc administration; conditions: Streptococcus pyogenes, sc; read-out: PD50; procedure, shortened: as §3
Escherichia coli [10] = test: Antibacterial activity was determined against gram negative organism, Escherichia coli vogel; conditions: Escherichia coli; read-out: MIC; procedure, shortened: as §1
Bacteria [11] = test: MIC ratio measured as the mean MICs of gram-positive bacteria
Procedure, shortened: (§4)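 Geometric mean of the microtitration MICs (µg/mL) over the Gram-negative organisms, and separately over the Gram-positive organisms, of the 10-strain panel; individual MICs averaged from multiple experiments.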

Bacteria [12] = test: MIC ratio measured as the mean MICs of gram-negative bacteria; procedure, shortened: as §4
[13] = Staphylococcus aureus, read-out: MIC

CCNCC1CCN(c2c(F)c(N)c3c(=O)c(C(=O)O)cn(C4CC4)c3c2Cl)C1 (centres undefined)
MIC (Klebsiella pneumoniae): 0.4 µg/mL (≈ 0.946 µM)
ED50 (Escherichia coli [1]): 32 mg/kg
MIC (Bacteria [2]): 0.8 µg/mL (≈ 1.89 µM)
MIC [3]: 1 µg/mL (≈ 2.36 µM)
MIC (Streptococcus pyogenes [4]): 0.025 µg/mL (≈ 0.0591 µM)
MIC (Streptococcus pneumoniae): 0.025 µg/mL (≈ 0.0591 µM)
ED50 (Escherichia coli [5]): 3 mg/kg
MIC (Staphylococcus aureus [6]): 0.1 µg/mL (≈ 0.236 µM)
MIC (Enterococcus faecalis): 0.1 µg/mL (≈ 0.236 µM)
MIC (Staphylococcus aureus [7]): 0.025 µg/mL (≈ 0.0591 µM)
ED50 (Streptococcus pyogenes [8]): 31 mg/kg
MIC (Pseudomonas aeruginosa): 1.6 µg/mL (≈ 3.78 µM)
MIC (Enterobacter cloacae): 0.2 µg/mL (≈ 0.473 µM)
ED50 (Streptococcus pyogenes [9]): 4 mg/kg
MIC (Escherichia coli [10]): 0.1 µg/mL (≈ 0.236 µM)

Nc1c(F)c(N2CCC(N)C2)cc2c1c(=O)c(C(=O)O)cn2C1CC1 (centres undefined)
MIC (Klebsiella pneumoniae): 0.025 µg/mL (≈ 0.0722 µM)
Geometric mean MIC over Gram-positive bacteria (µg/mL) (Bacteria [11]): 0.044
ED50 (Escherichia coli [1]): 8 mg/kg
MIC (Bacteria [2]): 0.05 µg/mL (≈ 0.144 µM)
MIC [3]: 2 µg/mL (≈ 5.77 µM)
MIC (Streptococcus pyogenes [4]): 0.05 µg/mL (≈ 0.144 µM)
MIC (Streptococcus pneumoniae): 0.025 µg/mL (≈ 0.0722 µM)
ED50 (Escherichia coli [5]): 0.7 mg/kg
MIC (Staphylococcus aureus [6]): 0.1 µg/mL (≈ 0.289 µM)
MIC (Enterococcus faecalis): 0.05 µg/mL (≈ 0.144 µM)
MIC (Staphylococcus aureus [7]; [13]): 0.025 µg/mL (≈ 0.0722 µM)
Geometric mean MIC over Gram-negative bacteria (µg/mL) (Bacteria [12]): 0.038
ED50 (Streptococcus pyogenes [8]): 110 mg/kg
MIC (Pseudomonas aeruginosa): 0.4 µg/mL (≈ 1.15 µM)
MIC (Enterobacter cloacae): 0.013 µg/mL (≈ 0.0375 µM)
ED50 (Streptococcus pyogenes [9]): 6 mg/kg
MIC (Escherichia coli [10]): 0.013 µg/mL (≈ 0.0375 µM)

CC1CN(c2cc3c(cc2F)c(=O)c(C(=O)O)cn3C2CC2)CC(C)N1 (centres undefined)
MIC (Klebsiella pneumoniae): 0.05 µg/mL (≈ 0.139 µM)
Geometric mean MIC over Gram-positive bacteria (µg/mL) (Bacteria [11]): 0.15
ED50 (Escherichia coli [1]): 0.7 mg/kg
MIC (Bacteria [2]): 0.2 µg/mL (≈ 0.556 µM)
MIC [3]: 1 µg/mL (≈ 2.78 µM)
MIC (Streptococcus pyogenes [4]): 0.2 µg/mL (≈ 0.556 µM)
MIC (Streptococcus pneumoniae): 0.2 µg/mL (≈ 0.556 µM)
ED50 (Escherichia coli [5]): 0.4 mg/kg
MIC (Staphylococcus aureus [6]): 0.2 µg/mL (≈ 0.556 µM)
MIC (Enterococcus faecalis): 0.2 µg/mL (≈ 0.556 µM)
MIC (Staphylococcus aureus [7]; [13]): 0.05 µg/mL (≈ 0.139 µM)
Geometric mean MIC over Gram-negative bacteria (µg/mL) (Bacteria [12]): 0.076
ED50 (Streptococcus pyogenes [8]): 15 mg/kg
MIC (Pseudomonas aeruginosa): 0.4 µg/mL (≈ 1.11 µM)
MIC (Enterobacter cloacae): 0.025 µg/mL (≈ 0.0696 µM)
ED50 (Streptococcus pyogenes [9]): 12 mg/kg
MIC (Escherichia coli [10]): 0.025 µg/mL (≈ 0.0696 µM)

Nc1c(F)c(N2CCNCC2)cc2c1c(=O)c(C(=O)O)cn2C1CC1
MIC (Klebsiella pneumoniae): 0.025 µg/mL (≈ 0.0722 µM)
Geometric mean MIC over Gram-positive bacteria (µg/mL) (Bacteria [11]): 0.087
ED50 (Escherichia coli [1]): 4 mg/kg
MIC (Bacteria [2]): 0.025 µg/mL (≈ 0.0722 µM)
MIC [3]: 1 µg/mL (≈ 2.89 µM)
MIC (Streptococcus pyogenes [4]): 0.2 µg/mL (≈ 0.577 µM)
MIC (Streptococcus pneumoniae): 0.1 µg/mL (≈ 0.289 µM)
ED50 (Escherichia coli [5]): 0.3 mg/kg
MIC (Staphylococcus aureus [6]): 0.1 µg/mL (≈ 0.289 µM)
MIC (Enterococcus faecalis): 0.1 µg/mL (≈ 0.289 µM)
MIC (Staphylococcus aureus [7]; [13]): 0.025 µg/mL (≈ 0.0722 µM)
Geometric mean MIC over Gram-negative bacteria (µg/mL) (Bacteria [12]): 0.038
MIC (Pseudomonas aeruginosa): 0.8 µg/mL (≈ 2.31 µM)
MIC (Enterobacter cloacae): 0.013 µg/mL (≈ 0.0375 µM)
MIC (Escherichia coli [10]): 0.013 µg/mL (≈ 0.0375 µM)

O=C(O)c1cn(C2CC2)c2c(Cl)c(N3CCNCC3)c(F)cc2c1=O
MIC (Klebsiella pneumoniae): 0.05 µg/mL (≈ 0.137 µM)
Geometric mean MIC over Gram-positive bacteria (µg/mL) (Bacteria [11]): 0.13
ED50 (Escherichia coli [1]): 0.8 mg/kg
MIC (Bacteria [2]): 0.1 µg/mL (≈ 0.273 µM)
MIC [3]: 0.5 µg/mL (≈ 1.37 µM)
MIC (Streptococcus pyogenes [4]): 0.2 µg/mL (≈ 0.547 µM)
MIC (Streptococcus pneumoniae): 0.1 µg/mL (≈ 0.273 µM)
ED50 (Escherichia coli [5]): 0.4 mg/kg
MIC (Staphylococcus aureus [6]): 0.1 µg/mL (≈ 0.273 µM)
MIC (Enterococcus faecalis): 0.4 µg/mL (≈ 1.09 µM)
MIC (Staphylococcus aureus [7]; [13]): 0.05 µg/mL (≈ 0.137 µM)
Geometric mean MIC over Gram-negative bacteria (µg/mL) (Bacteria [12]): 0.066
MIC (Pseudomonas aeruginosa): 0.4 µg/mL (≈ 1.09 µM)
MIC (Enterobacter cloacae): 0.025 µg/mL (≈ 0.0683 µM)
MIC (Escherichia coli [10]): 0.025 µg/mL (≈ 0.0683 µM)

CCNCC1CCN(c2c(F)c(N)c3c(=O)c(C(=O)O)cn4c3c2OCC4C)C1 (centres undefined)
MIC (Klebsiella pneumoniae): 0.8 µg/mL (≈ 1.98 µM)
Geometric mean MIC over Gram-positive bacteria (µg/mL) (Bacteria [11]): 0.26
ED50 (Escherichia coli [1]): > 100 mg/kg
MIC (Bacteria [2]): 3.1 µg/mL (≈ 7.66 µM)
MIC [3]: 7.5 µg/mL (≈ 18.5 µM)
MIC (Streptococcus pyogenes [4]): 0.1 µg/mL (≈ 0.247 µM)
MIC (Streptococcus pneumoniae): 0.4 µg/mL (≈ 0.989 µM)
ED50 (Escherichia coli [5]): 8 mg/kg
MIC (Staphylococcus aureus [6]): 0.8 µg/mL (≈ 1.98 µM)
MIC (Enterococcus faecalis): 0.4 µg/mL (≈ 0.989 µM)
MIC (Staphylococcus aureus [7]; [13]): 0.1 µg/mL (≈ 0.247 µM)
Geometric mean MIC over Gram-negative bacteria (µg/mL) (Bacteria [12]): 2.09
MIC (Pseudomonas aeruginosa): 12.5 µg/mL (≈ 30.9 µM)
MIC (Enterobacter cloacae): 1.6 µg/mL (≈ 3.96 µM)
MIC (Escherichia coli [10]): 0.8 µg/mL (≈ 1.98 µM)

CC1CN(c2c(F)cc3c(=O)c(C(=O)O)cn(C4CC4)c3c2F)CCN1 (centres undefined)
MIC (Klebsiella pneumoniae): 0.025 µg/mL (≈ 0.0688 µM)
Geometric mean MIC over Gram-positive bacteria (µg/mL) (Bacteria [11]): 0.26
ED50 (Escherichia coli [1]): 0.8 mg/kg
MIC (Bacteria [2]): 0.1 µg/mL (≈ 0.275 µM)
MIC [3]: 1 µg/mL (≈ 2.75 µM)
MIC (Streptococcus pyogenes [4]): 0.4 µg/mL (≈ 1.1 µM)
MIC (Streptococcus pneumoniae): 0.4 µg/mL (≈ 1.1 µM)
ED50 (Escherichia coli [5]): 0.4 mg/kg
MIC (Staphylococcus aureus [6]): 0.2 µg/mL (≈ 0.55 µM)
MIC (Enterococcus faecalis): 0.4 µg/mL (≈ 1.1 µM)
MIC (Staphylococcus aureus [7]; [13]): 0.1 µg/mL (≈ 0.275 µM)
Geometric mean MIC over Gram-negative bacteria (µg/mL) (Bacteria [12]): 0.066
MIC (Pseudomonas aeruginosa): 0.4 µg/mL (≈ 1.1 µM)
MIC (Enterobacter cloacae): 0.05 µg/mL (≈ 0.138 µM)
MIC (Escherichia coli [10]): 0.025 µg/mL (≈ 0.0688 µM)

CCNCC1CCN(c2cc3c(cc2F)c(=O)c(C(=O)O)cn3C2CC2)C1 (centres undefined)
MIC (Klebsiella pneumoniae): 0.2 µg/mL (≈ 0.536 µM)
Geometric mean MIC over Gram-positive bacteria (µg/mL) (Bacteria [11]): 0.1
ED50 (Escherichia coli [1]): 35 mg/kg
MIC (Bacteria [2]): 0.8 µg/mL (≈ 2.14 µM)
MIC [3]: 1 µg/mL (≈ 2.68 µM)
MIC (Streptococcus pyogenes [4]): 0.05 µg/mL (≈ 0.134 µM)
MIC (Streptococcus pneumoniae): 0.2 µg/mL (≈ 0.536 µM)
ED50 (Escherichia coli [5]): 2 mg/kg
MIC (Staphylococcus aureus [6]): 0.4 µg/mL (≈ 1.07 µM)
MIC (Enterococcus faecalis): 0.2 µg/mL (≈ 0.536 µM)
MIC (Staphylococcus aureus [7]; [13]): 0.013 µg/mL (≈ 0.0348 µM)
Geometric mean MIC over Gram-negative bacteria (µg/mL) (Bacteria [12]): 0.46
MIC (Pseudomonas aeruginosa): 1.6 µg/mL (≈ 4.28 µM)
MIC (Enterobacter cloacae): 0.4 µg/mL (≈ 1.07 µM)
MIC (Escherichia coli [10]): 0.2 µg/mL (≈ 0.536 µM)
